One compound from ChEMBL document CHEMBL5030567, “Macrocyclic Inhibitors of HGF-Activating Serine Proteases Overcome Resistance to Receptor Tyrosine Kinase Inhibitors and Block Lung Cancer Progression” (J Med Chem, 2021) can be followed below.

pIC50: −log10 of the molar value. Converted amounts (≈) assume the structure as drawn. The source made the active and inactive calls. The rule behind the calls is not given here. Numbered stars: 1 amine (or outer) side, 2 acyl side, 3 side chain; on linkers, the order of the positions; unused ones are H or OH. Square brackets hold non-standard residues; d marks the D form. Peptide text beside a SMILES is read from it. X1 = N=C(N)NCCC[C@H](N[*:1])C(=O)c1nc2ccc(C(=O)[*:2])cc2s1

Data set [1] concerns NCI-H596. Nature of the data set: Inhibition of pro-HGF stimulated cell growth in human H596 cells at 10 uM by ELISA. In kind it is functional, cell-based. (In general: In an ELISA, binding on a coated surface is turned into a signal by an enzyme label.)
Data set [2] in a line: Acute toxicity in NSG mouse at 20 to 100 mg/kg, ip administered for 7 days. In kind it is organism-based. The settings on record: in vivo, dose 20-100 mg/kg, time 7 day.
The nature of data set [3]: Toxicity in NSG mouse at 100 mg/kg, ip administered daily for 7 days. In kind it is organism-based. As to conditions: in vivo, time 7 day.
The test system of data set [4] is EBC-1. As to the kind of experiment: Cytotoxicity against human EBC-1 cells assessed as reduction in cell viability preincubated with compound and pro-HGF for 24 hrs followed by JNJ-38877605 addition and measured after 48 hrs by CellTiter-Glo assay. It is filed as functional, cell-based. As to conditions: time 72.0 hrs. A digest of the protocol:
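EBC-1 cells pre-incubated 24 h with pro-HGF (100 ng/ml) with or without compound (1 µM), then given MET kinase inhibitor JNJ-38877605 (25 nM). Viability read by CellTiter-Glo after 48 h. Means±S.E.M., n=3; one-way ANOVA with Dunnett's test.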
A general note: ATP-based viability assays read luminescence as a measure of living cells.

Data set [5] has as its target T1, Suppressor of tumorigenicity 14 protein (Homo sapiens, UniProt Q9Y5Y6).
T1 sequence (Q9Y5Y6 whole entry): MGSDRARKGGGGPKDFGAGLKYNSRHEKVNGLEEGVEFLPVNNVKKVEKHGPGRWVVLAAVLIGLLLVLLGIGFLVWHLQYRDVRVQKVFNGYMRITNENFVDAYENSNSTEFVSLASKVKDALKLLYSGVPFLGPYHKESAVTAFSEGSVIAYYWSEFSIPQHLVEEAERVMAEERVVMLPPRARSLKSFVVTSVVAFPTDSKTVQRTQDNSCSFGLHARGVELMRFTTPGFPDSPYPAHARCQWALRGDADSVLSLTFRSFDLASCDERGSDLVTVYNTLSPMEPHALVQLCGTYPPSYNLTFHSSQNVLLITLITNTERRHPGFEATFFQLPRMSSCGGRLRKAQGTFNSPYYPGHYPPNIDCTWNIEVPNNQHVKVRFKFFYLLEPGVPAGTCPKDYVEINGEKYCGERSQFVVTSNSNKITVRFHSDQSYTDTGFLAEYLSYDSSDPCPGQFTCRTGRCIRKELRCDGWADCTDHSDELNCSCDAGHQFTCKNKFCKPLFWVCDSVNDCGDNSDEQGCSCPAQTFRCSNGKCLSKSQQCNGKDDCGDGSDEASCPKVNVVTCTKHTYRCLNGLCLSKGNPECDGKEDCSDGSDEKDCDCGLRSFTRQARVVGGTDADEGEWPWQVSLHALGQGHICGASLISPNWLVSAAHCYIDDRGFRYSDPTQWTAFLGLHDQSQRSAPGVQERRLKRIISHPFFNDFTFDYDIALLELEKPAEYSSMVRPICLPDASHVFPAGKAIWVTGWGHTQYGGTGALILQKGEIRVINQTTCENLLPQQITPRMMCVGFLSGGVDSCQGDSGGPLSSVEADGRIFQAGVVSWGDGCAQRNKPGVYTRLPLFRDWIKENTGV
As to the kind of experiment: Inhibition of recombinant human N-terminal met-His6-tagged matriptase catalytic domain (Gly596 to Val855 residues) expressed in Escherichia coli using Boc-QAR-AMC as substrate preincubated for 30 mins followed by substrate addition by fluorescence based assay. The gist of the method: (§1)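 Inhibitor in 11-point serial dilution (0-20 µM final, 2% DMSO) pre-incubated 30 min at room temperature with enzyme in TNC buffer (25 mM Tris, 150 mM NaCl, 5 mM CaCl2, 0.01% Triton X-100, pH 8). […] Hepsin activated beforehand 24 h at 37°C. Fluorescence ex 380/em 460 nm kinetic; four-parameter fit of velocities; mean of three experiments.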

In data set [6] the target is T2, Serine protease hepsin (Homo sapiens, UniProt P05981). Nature of the data set: Inhibition of recombinant human C-terminal 10-His tagged hepsin (Arg45 to Leu417) expressed in mouse myeloma cells using Boc-QAR-AMC as substrate preincubated for 30 mins followed by substrate addition by fluorescence based assay. It is filed as single protein. The gist of the method: as §1

For data set [7], the target named is Coagulation factor X (Homo sapiens, UniProt P00742). Nature of the data set: Inhibition of recombinant C-terminal 10His-tagged human coagulation factor 10a (Leu24 to Lys488 residues) expressed in baculovirus infected Sf9 insect cells using Bz-Ile-Glu-Gly-Arg-pNA as substrate preincubated for 30 mins followed by substrate addition by chromogenic assay.
Data set [8] in a line: Stability in human plasma assessed as half life. In kind it is ADME, cell-free.
Data set [9] in a line: Plasma protein binding in mouse assessed as unbound fraction. In kind it is ADME, cell-free.
Data set [10] is described as follows: Half life in mouse plasma at 20 mg/kg, ip. It is filed as ADME, organism-based. As to conditions: in vivo, 20 mg/kg.
The nature of data set [11]: Solubility of compound at pH 7.4. It is filed as physicochemical. As to conditions: buffer.
Data set [12] in a line: Stability in mouse liver microsomes assessed as half life. It is filed as ADME, Microsome. (Liver microsomes are a subcellular fraction often used to study metabolism.)
Data set [13] has as its target T2, Serine protease hepsin. Nature of the data set: Inhibition of recombinant human C-terminal 10-His tagged hepsin (Arg45 to Leu417) expressed in mouse myeloma cells mediated pro-HGF activation preincubated for 30 mins followed by pro-HGF addition and measured after 1 hr by immunoblotting analysis. A digest of the protocol: (§2)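 Recombinant pro-HGF (10 ng) incubated one hour with matriptase (1 nM), hepsin (10 nM) or HGFA (5 nM), with or without inhibitor. Processing detected by immunoblot with a polyclonal antibody recognizing pro-HGF and the HGF alpha and beta chains; active HGF served as positive control.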

In data set [14] the target is T3, Hepatocyte growth factor activator serine protease (Homo sapiens) (UniProt Q04756).
T3 sequence (whole entry): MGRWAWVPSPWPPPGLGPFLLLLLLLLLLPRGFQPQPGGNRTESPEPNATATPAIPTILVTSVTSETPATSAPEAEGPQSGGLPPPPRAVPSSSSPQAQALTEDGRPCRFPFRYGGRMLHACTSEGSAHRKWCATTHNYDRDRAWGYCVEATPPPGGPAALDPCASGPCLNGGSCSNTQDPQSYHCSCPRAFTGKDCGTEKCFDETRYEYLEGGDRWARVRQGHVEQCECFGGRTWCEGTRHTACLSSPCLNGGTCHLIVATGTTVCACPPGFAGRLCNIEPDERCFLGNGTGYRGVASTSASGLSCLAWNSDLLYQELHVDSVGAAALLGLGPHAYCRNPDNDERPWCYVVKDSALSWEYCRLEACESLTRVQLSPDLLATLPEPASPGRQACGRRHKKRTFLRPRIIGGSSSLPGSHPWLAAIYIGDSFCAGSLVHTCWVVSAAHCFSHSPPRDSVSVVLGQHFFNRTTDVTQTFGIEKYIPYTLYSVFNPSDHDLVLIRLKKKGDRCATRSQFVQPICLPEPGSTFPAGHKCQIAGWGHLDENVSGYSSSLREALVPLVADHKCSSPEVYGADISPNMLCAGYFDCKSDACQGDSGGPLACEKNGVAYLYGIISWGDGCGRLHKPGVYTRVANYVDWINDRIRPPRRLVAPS
As to the kind of experiment: Inhibition of recombinant human HGFA serine protease domain mediated pro-HGF activation preincubated for 30 mins followed by pro-HGF addition and measured after 1 hr by immunoblotting analysis. A digest of the protocol: as §2

Data set [15] relates to HCC827. As to the kind of experiment: Cytotoxicity against human HCC827 cells assessed as reduction in cell viability at 0.1 to 1 uM after 72 hrs by crystal violet staining based assay. As to conditions: dose 0.1-1 µM.

`CC(=O)N[C@@H](CO)C(=O)N[C@@H](CCCCN)C(=O)N[C@@H](CC(C)C)C(=O)N[C@@H](CCCNC(=N)N)C(=O)c1nc2ccc(C(=O)N[C@H](C(N)=O)C(C)C)cc2s1` (Ac-SKL[X1]V-NH2): the inhibition entry in data set [1], in [13] and in data set [14] was “Active” in each case. Moreover, the Activity result in data set [2] and in [3] was “Non-Toxic” throughout. Besides, the result in [4] was Active. Moreover, the pIC50 (as a rule, the IC50 on a negative log10 scale, so that one unit is a factor of ten) in [5] is 7.68; in data set [6] it was 9.42; in data set [7] it was 6.11. Also, the t1/2 was 140 min in data set [8], 2 h in data set [10] and greater than 145 min in data set [12]. In data set [9], the fraction unbound (commonly the share of the substance not bound to proteins or other matrix) came out at 0.167. In addition, the solubility (commonly the concentration that dissolves in the medium under given conditions) in data set [11] is 200 µM (≈ 161 µg/mL). Moreover, the result in data set [15] was inactive.
